Source: ChEMBL document CHEMBL5576048, “A Second-Generation Oral SARS-CoV-2 Main Protease Inhibitor Clinical Candidate for the Treatment of COVID-19” (J Med Chem, 2024)
pEC50, pKi: −log10 of the molar value.

Key:
[1] = biological target: Replicase polyprotein 1ab (Severe acute respiratory syndrome coronavirus 2, UniProt P0DTD1); assay: Inhibition of SARS-Cov-2 MPro assessed as inhibition constant by FRET assay
SARS-CoV-2 [2] = assay: Antiviral activity against SARS CoV-2 USA_WA1/2020 infected in ACE2 enriched African green monkey Vero E6 cells assessed as reduction in virus-induced cytopathic effect measured after 3 days by celltiter-glo assay; format: functional, organism-based; settings: Severe acute respiratory syndrome coronavirus 2, USA_WA1/2020, Vero C1008, 72 h
[3] = Passive permeability across apical to basolateral side in dog RRCK cells incubated for 30 mins; format: ADME, cell-based, Canis lupus familiaris; settings: mdckii-le, 0.5 h
[4] = Metabolic stability in human liver microsome assessed as apparent intrinsic clearance in presence of NADPH incubated for 40 mins by LS-MS/MS analysis; format: ADME; settings: microsomes
[5] = Lipophilicity, log D of compound at pH 7.4 by shake-flask method; format: physicochemical; settings: buffer
[6] = Clearance in Wistar Hannover rat at 1 mg/kg, iv by LC-MS/MS analysis; format: ADME, organism-based; settings: in vivo
[7] = Volume of distribution at steady state in Wistar Hannover rat at 1 mg/kg, iv by LC-MS/MS analysis; format: ADME, organism-based; settings: in vivo, read-out: Vdss
[8] = Half life in Wistar Hannover rat at 1 mg/kg, iv by LC-MS/MS analysis; format: ADME, organism-based; settings: in vivo
[9] = Renal clerance in Wistar Hannover rat at 1 mg/kg, iv by LC-MS/MS analysis; format: ADME, organism-based; settings: in vivo
[10] = Cmax in Wistar Hannover rat at 10 mg/kg, po by LC-MS/MS analysis; format: ADME, organism-based; settings: in vivo
How it was run: (§1)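 Male Wistar–Han rats in the fed state were dosed orally at 10 mg/kg, as amorphous solid in solution or crystalline solid in suspension, in 2% (v/v) Tween 80 in 0.5% (w/v) methyl cellulose in water. Parameters were calculated from plasma concentration–time data; mean and individual values given (n = 2). Oral F is set against a 1 mg/kg i.v. dose.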

[11] = Tmax in Wistar Hannover rat at 10 mg/kg, po by LC-MS/MS analysis; format: ADME, organism-based; settings: in vivo; how it was run: as §1
[12] = AUC (0 to 24 hrs) in Wistar Hannover rat at 1 mg/kg, iv by LC-MS/MS analysis; format: ADME, organism-based; settings: in vivo
[13] = AUC (0 to 24 hrs) in Wistar Hannover rat at 10 mg/kg, po by LC-MS/MS analysis; format: ADME, organism-based; settings: in vivo; how it was run: as §1
[14] = Oral bioavailability in Wistar Hannover rat at 10 mg/kg by LC-MS/MS analysis; format: ADME, organism-based; settings: in vivo; how it was run: as §1
[15] = Cmax in Wistar Hannover rat at 10 mg/kg, po administered as ASD form in 2% Tween 80 (v/v) in 0.5% (w/v) methyl cellulose in water formulation by LC-MS/MS analysis; format: ADME, organism-based; settings: in vivo
How it was run: (§2)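 Parameters come from plasma concentration–time data as mean and individual values (n = 2); exposure for this form was reported as AUC0–∞. Oral F is referenced to a 1 mg/kg i.v. dose.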

[16] = Tmax in Wistar Hannover rat at 10 mg/kg, po administered as ASD form in 2% Tween 80 (v/v) in 0.5% (w/v) methyl cellulose in water formulation by LC-MS/MS analysis; format: ADME, organism-based; settings: in vivo; how it was run: as §2
[17] = AUC (0 to 24 hrs) in Wistar Hannover rat at 10 mg/kg, po administered as ASD form in 2% Tween 80 (v/v) in 0.5% (w/v) methyl cellulose in water formulation by LC-MS/MS analysis; format: ADME, organism-based; settings: in vivo
[18] = Oral bioavailability in Wistar Hannover rat at 10 mg/kg administered as ASD form in 2% Tween 80 (v/v) in 0.5% (w/v) methyl cellulose in water formulation by LC-MS/MS analysis; format: ADME, organism-based; settings: in vivo; how it was run: as §2
SARS-CoV-2 [19] = assay: Antiviral activity against SARS CoV-2 infected in African green monkey Vero E6 cells; format: functional, organism-based; settings: Severe acute respiratory syndrome coronavirus 2, Vero C1008
[20] = Cmax in Wistar Hannover rat at 10 mg/kg, po administered as crystalline form in 2% Tween 80 (v/v) in 0.5% (w/v) methyl cellulose in water formulation by LC-MS/MS analysis; format: ADME, organism-based; settings: in vivo; how it was run: as §1
[21] = Tmax in Wistar Hannover rat at 10 mg/kg, po administered as crystalline form in 2% Tween 80 (v/v) in 0.5% (w/v) methyl cellulose in water formulation by LC-MS/MS analysis; format: ADME, organism-based; settings: in vivo; how it was run: as §1
[22] = AUC (0 to 24 hrs) in Wistar Hannover rat at 10 mg/kg, po administered as crystalline form in 2% Tween 80 (v/v) in 0.5% (w/v) methyl cellulose in water formulation by LC-MS/MS analysis; format: ADME, organism-based; settings: in vivo; how it was run: as §1
[23] = Oral bioavailability in Wistar Hannover rat at 10 mg/kg administered as crystalline form in 2% Tween 80 (v/v) in 0.5% (w/v) methyl cellulose in water formulation by LC-MS/MS analysis; format: ADME, organism-based; settings: in vivo; how it was run: as §1
[24] = AUC (0 to 24 hrs) in Wistar Hannover rat at 100 mg/kg, po administered as crystalline anhydrous form in 2% (v/v) Tween 80/98% 0.5% (w/v) methyl cellulose in water formulation by LC-MS/MS analysis; format: ADME, organism-based; settings: in vivo
How it was run: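 Single high oral dose of 100 mg/kg in male Wistar–Han rats in the fed state, given as crystalline suspension in 2% (v/v) Tween 80 in 0.5% (w/v) methylcellulose in water. Parameters were derived from plasma concentration–time data and reported as mean ± S.D. (n = 3) or mean and individual values (n = 2).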

[25] = AUC (0 to 24 hrs) in Wistar Hannover rat at 10 mg/kg, po administered as crystalline MTBE in 10% (v/v) ethanol/10% (v/v) capmul MCM/35% (v/v) PEG400/45% (v/v) Tween 80 formulation by LC-MS/MS analysis; format: ADME, organism-based; settings: in vivo
[26] = AUC (0 to 24 hrs) in Wistar Hannover rat at 100 mg/kg, po administered as crystalline MTBE in 10% (v/v) ethanol/10% (v/v) capmul MCM/35% (v/v) PEG400/45% (v/v) Tween 80 formulation by LC-MS/MS analysis; format: ADME, organism-based; settings: in vivo
[27] = AUC (0 to 24 hrs) in Wistar Hannover rat at 1000 mg/kg, po administered as crystalline MTBE in 10% (v/v) ethanol/10% (v/v) capmul MCM/35% (v/v) PEG400/45% (v/v) Tween 80 formulation by LC-MS/MS analysis; format: ADME, organism-based; settings: in vivo
in vivo [28] = settings: Wistar Hannover, rat, po, 1000 mg/kg
in vivo [29] = settings: Wistar Hannover, rat, po, 100 mg/kg
in vivo [30] = settings: Wistar Hannover, rat, po, 10 mg/kg
in vivo [31] = settings: Wistar Hannover, rat, po, 100 mg/kg; remark: listed apart in the source
in vivo [32] = settings: Wistar Hannover, rat, po, 1000 mg/kg; remark: listed apart in the source

Row | SMILES | pKi [1] | pEC50 (SARS-CoV-2 [2]) | permeability [3] | CLH(app) [4] [µL/min/mg] | logD [5] | other results
1 | COC(=O)N[C@H](C(=O)N1C[C@H](C(F)(F)F)C[C@H]1C(=O)N[C@H](C#N)C[C@@H]1CCCNC1=O)C(C)(C)C | 9.77 | 7.34 | 0.4 10^-6 cm/s | 9.5 | 1.2 | –
2 | COC(=O)N[C@H](C(=O)N1C[C@H]2[C@@H]([C@H]1C(=O)N[C@H](C#N)C[C@@H]1CCNC1=O)C2(C)C)C(C)(C)C | – | – | 0.61 10^-6 cm/s | 8.1 | 1.2 | –
3 | COC(=O)N[C@H](C(=O)N1C[C@H](OC(F)(F)F)C[C@H]1C(=O)N[C@H](C#N)C[C@@H]1CCNC1=O)C(C)(C)C | 9.20 | 6.85 | 2.05 10^-6 cm/s | < 7.12 | 1 | clearance [6]: 25.4 mL/min/kg; Vd [7]: 0.87 L/kg; half-life [8]: 360 min; CL renal [9]: 8.1 mL/min/kg; Cmax [10]: 358 ng/mL; Tmax [11]: 15 min; AUC(0-t) [12]: 650 ng·h/mL; AUC(0-t) [13]: 559 ng·h/mL; bioavailability [14]: 8.6%
4 | CC(C)(C)[C@H](NC(=O)C(F)(F)F)C(=O)N1C[C@H](OC(F)(F)F)C[C@H]1C(=O)N[C@H](C#N)C[C@@H]1CCNC1=O | 9.15 | 7.09 | 1.12 10^-6 cm/s | < 9.42 | 1.7 | –
5 | COC(=O)N[C@H](C(=O)N1C[C@H](C(F)(F)F)C[C@H]1C(=O)N[C@H](C#N)C[C@@H]1CCNC1=O)C(C)C | 7.88 | 6.31 | 0.5 10^-6 cm/s | < 7.12 | 0.9 | –
6 | CC(C)(C)[C@H](NC(=O)C(F)(F)F)C(=O)N1C[C@H](C(F)(F)F)C[C@H]1C(=O)N[C@H](C#N)C[C@@H]1CCNC1=O | 8.35 | 7.18 | 0.71 10^-6 cm/s | 13 | 1.4 | –
7 | COC(=O)N[C@H](C(=O)N1C[C@H](C(F)(F)F)C[C@H]1C(=O)N[C@H](C#N)C[C@@H]1CCCNC1=O)C(C)C | 8.95 | 7.10 | 0.63 10^-6 cm/s | < 7.12 | 0.7 | clearance [6]: 35.6 mL/min/kg; Vd [7]: 0.55 L/kg; half-life [8]: 114 min; CL renal [9]: 7.6 mL/min/kg; Cmax [10]: 310 ng/mL; Cmax [15]: 177 ng/mL; Tmax [11]: 22.8 min; Tmax [16]: 22.8 min; AUC(0-t) [12]: 467 ng·h/mL; AUC(0-t) [13]: 359 ng·h/mL; AUC(0-t) [17]: 380 ng·h/mL; bioavailability [14]: 7.7%; bioavailability [18]: 8.1%
8 | COC(=O)N[C@H](C(=O)N1C[C@H](C(F)(F)F)C[C@H]1C(=O)N[C@H](C#N)C[C@@H]1CC(O)NC1=O)C(C)(C)C (stereo not given in full) | 7.89 | – | – | – | – | pEC50 (SARS-CoV-2 [19]): 5.78
9 | CC(C)(C)[C@H](NC(=O)C(F)(F)F)C(=O)N1C[C@H](OC(F)F)C[C@H]1C(=O)N[C@H](C#N)C[C@@H]1CCNC1=O | 8.55 | 6.71 | 1.25 10^-6 cm/s | < 7.12 | 1.2 | clearance [6]: 33.1 mL/min/kg; Vd [7]: 1.05 L/kg; half-life [8]: 306 min; CL renal [9]: 4.5 mL/min/kg; Cmax [20]: 272 ng/mL; Cmax [15]: 92.8 ng/mL; Tmax [21]: 30 min; Tmax [16]: 45 min; AUC(0-t) [12]: 502 ng·h/mL; AUC(0-t) [22]: 599 ng·h/mL; AUC(0-t) [17]: 212 ng·h/mL; bioavailability [23]: 11.9%; bioavailability [18]: 4.2%
10 | CC(C)(C)[C@H](NC(=O)C(F)(F)F)C(=O)N1C[C@H]2[C@@H]([C@H]1C(=O)N[C@H](C#N)C[C@@H]1CCNC1=O)C2(C)C | – | 7.09 | 1.03 10^-6 cm/s | – | 1.9 | AUC(0-t) [24]: 18000 ng·h/mL; AUC(0-t) [25]: 3190 ng·h/mL; AUC(0-t) [26]: 68300 ng·h/mL; AUC(0-t) [27]: 746000 ng·h/mL; Cmax (in vivo [28]): 88300 ng/mL; Tmax (in vivo [29]): 84 min; Tmax (in vivo [30]): 90 min; Tmax (in vivo [31]): 45 min; Tmax (in vivo [32]): 60 min
11 | COC(=O)N[C@H](C(=O)N1C[C@H](OC(F)F)C[C@H]1C(=O)N[C@H](C#N)C[C@@H]1CCNC1=O)C(C)(C)C | 8.41 | 6.35 | 0.76 10^-6 cm/s | < 7.12 | 0.6 | –
12 | CNC(=O)N[C@H](C(=O)N1C[C@H]2[C@@H]([C@H]1C(=O)N[C@H](C#N)C[C@@H]1CCNC1=O)C2(C)C)C(C)(C)C | – | – | 0.62 10^-6 cm/s | < 7.12 | 0.77 | –
